Active and inactive are the calls of the source. The rule behind the calls is not given here.
Tests used:
[1] = molecular target: Neuronal acetylcholine receptor; alpha3/beta4 (Rattus norvegicus, UniProt P04757+P12392); assay: Non-competitive inhibition of rat alpha3beta4 nAChR expressed in KX cells assessed as reduction in current by whole-cell patch clamp assay; assay type: cell-based
In short: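 KXα3β4R2 cells (rat α3β4) grown in MEM with 10% FBS and 0.7 mg/ml geneticin at 37 °C, 5% CO2, and harvested at 70% confluence. Whole-cell clamp at […] holding potential in HEPES pH 7.4 bath (120 mM NaCl, 3.1 mM KCl, 2 mM CaCl2, 5 mM glucose) at room temperature. Pipette solution: CsCl, ATP, EGTA, pH 7.2. Agents were applied from 0.1 nM upward with 100 µM (S)-nicotine; IC50 taken from current decrease relative to nicotine alone (100%).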

Rattus norvegicus [2] = assay: Effect on basal locomotor activity in Wistar rat at 1/20 to 1/10 LD50, ip; assay type: ADME, organism-based; conditions: in vivo
Rattus norvegicus [3] = assay: Toxicity in Wistar rat assessed as inhibition of conditioned place preference at 1/20 to 1/10 LD50, ip in absence of nicotine preconditioning; assay type: organism-based; conditions: in vivo
Rattus norvegicus [4] = assay: Behavioral effect in Wistar rat assessed as inhibition of nicotine-induced conditioned place preference at 1/20 LD50, ip administered during post-conditioning test phase on day 5 of nicotine treatment; assay type: functional, organism-based
In short: (§1)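 Male Wistar rats (250–300 g), on restricted chow and handled for 5 days. A 15-min baseline excluded rats with a side preference. On days 2–4, two 30-min sessions per day: vehicle in the morning, nicotine 0.175 mg/kg ip in the afternoon, each in opposite compartments. On day 5, agent given ip (5 ml/kg) 60 min before nicotine, then tested immediately. Score is post- minus pre-conditioning time in the drug-paired compartment; n = 7–14.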

Rattus norvegicus [5] = assay: Effect on basal locomotor activity in Wistar rat at 5 mg/kg, ip; assay type: ADME, organism-based; design: dose 5 mg/kg, route intraperitoneal; conditions: in vivo
Rattus norvegicus [6] = assay: Toxicity in Wistar rat assessed as inhibition of conditioned place preference at 10 mg/kg, ip in absence of nicotine preconditioning; assay type: organism-based; design: dose 10 mg/kg, route intraperitoneal; conditions: in vivo
Rattus norvegicus [7] = assay: Behavioral effect in Wistar rat assessed as inhibition of nicotine-induced conditioned place preference at 10 mg/kg, ip administered during post-conditioning test phase on day 5 of nicotine treatment; assay type: functional, organism-based; design: dose 10 mg/kg; in short: as §1

Neuronal acetylcholine receptor; alpha3/beta4, sequence (P04757 whole entry): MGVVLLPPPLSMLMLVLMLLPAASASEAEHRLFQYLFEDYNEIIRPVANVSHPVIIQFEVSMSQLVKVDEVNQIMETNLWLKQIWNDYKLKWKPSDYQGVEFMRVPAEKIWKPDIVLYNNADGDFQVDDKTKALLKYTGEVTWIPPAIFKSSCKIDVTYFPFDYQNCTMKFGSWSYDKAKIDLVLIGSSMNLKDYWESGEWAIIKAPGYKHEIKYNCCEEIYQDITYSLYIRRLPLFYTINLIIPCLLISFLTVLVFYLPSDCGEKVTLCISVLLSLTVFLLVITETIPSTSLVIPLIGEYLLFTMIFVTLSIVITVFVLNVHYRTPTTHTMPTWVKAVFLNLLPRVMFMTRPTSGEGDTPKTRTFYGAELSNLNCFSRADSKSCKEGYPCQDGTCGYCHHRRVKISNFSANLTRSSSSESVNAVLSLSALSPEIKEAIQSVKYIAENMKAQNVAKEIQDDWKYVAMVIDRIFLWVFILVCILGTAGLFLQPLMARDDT
Neuronal acetylcholine receptor; alpha3/beta4, sequence (P12392 whole entry): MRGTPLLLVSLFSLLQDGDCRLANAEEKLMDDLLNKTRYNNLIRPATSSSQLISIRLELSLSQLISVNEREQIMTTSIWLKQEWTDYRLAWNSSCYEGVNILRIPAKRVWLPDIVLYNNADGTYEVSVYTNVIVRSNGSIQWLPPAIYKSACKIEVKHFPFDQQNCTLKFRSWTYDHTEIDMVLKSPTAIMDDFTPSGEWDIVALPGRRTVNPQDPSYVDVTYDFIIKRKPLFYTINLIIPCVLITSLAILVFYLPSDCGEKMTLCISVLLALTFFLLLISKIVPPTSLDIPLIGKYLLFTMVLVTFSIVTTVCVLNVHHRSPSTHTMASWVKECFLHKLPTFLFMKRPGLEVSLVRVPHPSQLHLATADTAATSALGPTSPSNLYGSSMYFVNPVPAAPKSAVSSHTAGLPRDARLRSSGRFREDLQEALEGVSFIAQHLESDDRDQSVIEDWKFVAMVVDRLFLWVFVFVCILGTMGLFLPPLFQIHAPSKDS

| Compound | IC50 [1] [µM] | other results |
| --- | --- | --- |
| COc1ccc2c(c1)[C@]13CCCC[C@@H]1[C@H](C2)NCC3 | 3.08 |  |
| COc1ccc2c(c1)[C@]13CCCC[C@@H]1[C@H](C2)N(CC1OCCO1)CC3 | 1.95 | Activity (Rattus norvegicus [2]): Non-toxic; Activity (Rattus norvegicus [3]): Non-toxic |
| COc1ccc2c(c1)[C@]13CCCC[C@@H]1[C@H](C2)N(CC#N)CC3 | 10.5 | inhibition (Rattus norvegicus [4]): Active; Activity (Rattus norvegicus [2]): Non-toxic; Activity (Rattus norvegicus [3]): Non-toxic |
| COc1ccc2c(c1)[C@]13CCCC[C@@H]1[C@H](C2)N(CC1=NCCN1)CC3 | 6.61 |  |
| COc1ccc2c(c1)[C@]13CCCC[C@@H]1[C@H](C2)N(CCC1OCCO1)CC3 | 7.14 | Activity (Rattus norvegicus [2]): Non-toxic; Activity (Rattus norvegicus [3]): Non-toxic |
| COc1ccc2c(c1)[C@]13CCCC[C@@H]1[C@H](C2)N(C)CC3 [DEXTROMETHORPHAN] | 11.1 | Activity (Rattus norvegicus [5]): Non-toxic; Activity (Rattus norvegicus [6]): Non-toxic; inhibition (Rattus norvegicus [7]): Active |
| COc1ccc2c(c1)[C@]13CCCC[C@@H]1[C@H](C2)N(CCC#N)CC3 | 176 |  |
| COc1ccc2c(c1)[C@]13CCCC[C@@H]1[C@H](C2)N(CC(N)=O)CC3 | 41.4 |  |
| COc1ccc2c(c1)[C@]13CCCC[C@@H]1[C@H](C2)N(CCC(C)=O)CC3 | 2.57 |  |
| COc1ccc2c(c1)[C@]13CCCC[C@@H]1[C@H](C2)N(CCCC#N)CC3 | 87 |  |
| CCC(=O)CN1CC[C@@]23CCCC[C@@H]2[C@@H]1Cc1ccc(OC)cc13 | 2.5 |  |

From ChEMBL document CHEMBL3351392, “Synthesis, in vitro and in vivo studies, and molecular modeling of N-alkylated dextromethorphan derivatives as non-competitive inhibitors of α3β4 nicotinic acetylcholine receptor” (Bioorg Med Chem, 2014)
